Results on 31 compounds are retold here after ChEMBL document CHEMBL1144767, “Characterization of chemical libraries for luciferase inhibitory activity” (J Med Chem, 2008).

In assay [1] the target is T1, Luciferin 4-monooxygenase (Photinus pyralis, UniProt P08659). Nature of the assay: Inhibition of Photinus pyralis luciferase by Steady-Glo reporter gene assay. The essentials:
(§1)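 5 nM purified P. pyralis luciferase in SteadyGlo or BrightGlo reporter-gene reagent; no extra ATP or D-luciferin added. 1536-well luminescence. Curves from 16 two-fold concentrations in duplicate, repeated on two or three separate days.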

The target in assay [2] is T1, Luciferin 4-monooxygenase. As to the kind of experiment: Inhibition of Photinus pyralis luciferase by BrightGlo reporter gene assay. The essentials: as §1
In assay [3] the target is T1, Luciferin 4-monooxygenase. Nature of the assay: Inhibition of Photinus pyralis luciferase by PK-Light assay.
Assay [4] concerns the target T1, Luciferin 4-monooxygenase. Nature of the assay: Inhibition of Photinus pyralis luciferase by Easy lite assay. The essentials:
(§2)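 Detection by 2 µL of EasyLite or Kinase-Glo reagent (Kinase-Glo containing P. pennsylvanica luciferase). 1536-well luminescence. 16 two-fold concentrations, duplicate wells, repeated on two or three days.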

Assay [5] has as its target T2, Luciferin 4-monooxygenase (Photuris pensylvanica) (UniProt Q27757).
T2 sequence (whole entry): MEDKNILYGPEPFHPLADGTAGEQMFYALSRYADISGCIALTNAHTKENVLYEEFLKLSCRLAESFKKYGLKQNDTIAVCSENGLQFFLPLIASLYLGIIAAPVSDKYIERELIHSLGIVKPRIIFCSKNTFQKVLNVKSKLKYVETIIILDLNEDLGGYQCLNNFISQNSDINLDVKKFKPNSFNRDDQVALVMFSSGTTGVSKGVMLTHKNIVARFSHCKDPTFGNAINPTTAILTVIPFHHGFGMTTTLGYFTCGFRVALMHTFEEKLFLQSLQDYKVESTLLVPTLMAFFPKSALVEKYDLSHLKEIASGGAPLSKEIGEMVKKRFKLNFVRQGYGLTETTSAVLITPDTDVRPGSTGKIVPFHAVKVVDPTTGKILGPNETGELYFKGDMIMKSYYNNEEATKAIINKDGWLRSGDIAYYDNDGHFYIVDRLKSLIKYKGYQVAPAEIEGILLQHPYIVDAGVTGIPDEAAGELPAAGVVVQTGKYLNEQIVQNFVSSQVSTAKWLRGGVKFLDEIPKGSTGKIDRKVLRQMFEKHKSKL
Nature of the assay: (§3) Inhibition of luciferase Photuris pennsylvanica by Promega Kinase-Glo assay. The essentials: as §2

The target in assay [6] is T1, Luciferin 4-monooxygenase. Nature of the assay: Inhibition of Photinus pyralis luciferase.
The target of assay [7] is T3, Luciferin 4-monooxygenase (Photuris pensylvanica, UniProt Q27757).
T3 sequence (Q27757 whole entry): T2 sequence (whole entry)
The assay is described as §3. Summed up: as §2

Assay [8] can be described thus: Inhibition of Renilla reniformis luciferase.

pIC50: −log10 of the molar value. Active and inactive are the calls of the source. The calls are words filed in the database; no cut-off is given here.

T1 sequence (P08659 whole entry): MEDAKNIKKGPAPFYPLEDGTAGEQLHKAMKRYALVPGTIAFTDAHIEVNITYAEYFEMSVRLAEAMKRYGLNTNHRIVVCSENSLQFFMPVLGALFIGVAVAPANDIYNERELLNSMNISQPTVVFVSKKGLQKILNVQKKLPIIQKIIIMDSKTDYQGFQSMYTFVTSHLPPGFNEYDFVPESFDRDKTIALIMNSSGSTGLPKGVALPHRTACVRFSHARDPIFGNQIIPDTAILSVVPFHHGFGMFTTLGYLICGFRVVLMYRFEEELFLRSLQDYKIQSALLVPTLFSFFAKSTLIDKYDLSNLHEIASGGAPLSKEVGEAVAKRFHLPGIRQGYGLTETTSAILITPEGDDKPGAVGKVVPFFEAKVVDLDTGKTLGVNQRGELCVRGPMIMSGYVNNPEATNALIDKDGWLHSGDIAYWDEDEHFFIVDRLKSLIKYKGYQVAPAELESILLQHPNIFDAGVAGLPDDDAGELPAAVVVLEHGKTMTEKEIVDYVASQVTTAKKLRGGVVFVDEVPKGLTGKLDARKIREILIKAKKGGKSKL

Regarding `COc1cccc(-c2cc(=O)c3ccccc3o2)c1N`, the pIC50 in assay [1] was less than 4.00; in assay [2] it was 4.22; in assay [3], 5.19; in assay [4], 4.96; in assay [6] it was 5.21. The result in assay [5] was inactive.

Regarding `COc1ccc(C(=O)NC(=O)Nc2cc(C)ccn2)cc1`, the pIC50 in assay [1] is 5.92; in assay [2] it was 6.00; in assay [3] it was 6.01; in assay [4], 6.43; in assay [7], 5.16; in assay [6] it was 6.39.

Consider `O=C(/C=C\Nc1cccc(F)c1)c1ccc2c(c1)OCO2`, for which the pIC50 in assay [1] is 6.05; in assay [2] it was 5.72; in assay [3], 5.92; in assay [4], 5.92; in assay [7], less than 4.30; in assay [6] it was 6.52.

Consider `O=c1cc(-c2ccccc2O)oc2ccc3ccccc3c12`, for which the pIC50 in assay [1] is 7.22; in assay [2], 7.05; in assay [3] it was 6.15; in assay [4] it was 6.70; in assay [7], 4.85; in assay [6], 7.30.

Turning to `Cc1ccc2nc(NC(=O)c3cccs3)sc2c1`, the pIC50 in assay [1] is 5.16; in assay [2], 5.17; in assay [3] it was 5.85; in assay [4] it was 5.77; in assay [7], less than 4.30; in assay [6] it was 6.30.

In the case of `Cc1ccc(-c2nc(-c3ccccn3)no2)cc1Cl`, the pIC50 was 5.80 in assay [1]; 5.85 in assay [2]; 5.68 in assay [3]; 6.10 in assay [4]; 4.66 in assay [7]; 6.66 in assay [6].

For `c1ccc(-c2noc(-c3ccc4ccccc4c3)n2)cc1`, the pIC50 is 5.85 in assay [1]; 5.59 in assay [2]; 5.80 in assay [3]; 5.68 in assay [4]; 6.40 in assay [6]. In addition, the outcome in assay [5] was inactive.

On to `CN1CCN(C(=O)COc2ccc(-c3nc4ccccc4s3)cc2)CC1`, for which the pIC50 in assay [1] is 6.00; in assay [2], 5.19; in assay [3], 6.05; in assay [4], 6.40; in assay [6], 6.52. Besides, the result in assay [5] was inactive.

As to `COc1ccc(C(=O)Nc2ccc(C)cn2)c(OC)c1`, the pIC50 in assay [1] was 6.30; in assay [2] it was 6.70; in assay [3] it was 6.60; in assay [4] it was 6.55; in assay [7], 4.85; in assay [6], 7.10.

As for `Cc1cccc(/C=C/c2ccccc2)n1`, the pIC50 in assay [1] was less than 4.00; in assay [2], 4.62; in assay [3], 4.77; in assay [4], 4.96; in assay [7], less than 4.30; in assay [6], 5.37.

Take `O=c1c2ccccc2cnn1-c1nc2ccccc2s1`: the pIC50 in assay [1] is 6.22; in assay [2], 6.15; in assay [3], 6.70; in assay [4], 6.82; in assay [7], 5.29; in assay [6], 6.52.

On to `O=C(/C=C\Nc1ccc(F)cc1)c1ccco1`, for which the pIC50 is 5.40 in assay [1]; 5.44 in assay [2]; 5.44 in assay [3]; 5.96 in assay [4]; 4.85 in assay [7]; 6.00 in assay [6].

Turning to `c1ccc(-c2noc(-c3ccc4ccccc4c3)n2)nc1`, the pIC50 in assay [1] is 6.70; in assay [2], 6.70; in assay [3], 6.66; in assay [4] it was 6.66; in assay [8], 4.60; in assay [7], 4.95. For the same compound, the pIC50 in assay [6] was 7.00.

Turning to `CS(=O)(=O)c1ccc2nc(NC(=O)c3cccs3)sc2c1`, the pIC50 in assay [1] was 5.60; in assay [2], 5.49; in assay [3], 5.21; in assay [4], 5.89; in assay [7], 5.02; in assay [6] it was 5.96.

Regarding `CC(C)(C)C(=O)Nc1ccc(NC(=O)c2cccc(O)c2)nc1`, the pIC50 in assay [1] was 6.10; in assay [2], 5.14; in assay [3], 5.30; in assay [4], 6.10; in assay [7], less than 4.52; in assay [6] it was 6.15.

Take `O=C(N/N=C/c1ccccc1O)c1ccccc1O`: the negative logarithm of the IC50 (pIC50) is 4.70 in assay [1]; 5.59 in assay [2]; 5.60 in assay [3]; 5.44 in assay [4]; 6.10 in assay [6]. The outcome in assay [5] was inactive.

For `COc1ccc2nc(NC(=O)c3ccoc3C)sc2c1`, the pIC50 in assay [1] is 4.99; in assay [2], 5.23; in assay [3], 5.68; in assay [4], 5.35; in assay [7], 5.44; in assay [6], 5.92.

In the case of `O=C(/C=C\Nc1ccccc1Br)c1ccccn1`, the pIC50 in assay [1] was 6.70; in assay [2], 7.10; in assay [3] it was 6.77; in assay [4], 6.77; in assay [8], less than 4.30; in assay [7], 5.00. The compound also gave a pIC50 in assay [6] of 7.10.

With `Cc1cccc(C#Cc2ccccc2)n1`, the pIC50 in assay [1] is less than 4.00; in assay [2], 4.52; in assay [3], 5.18; in assay [4] it was 5.13; in assay [6], 5.33. The result in assay [5] was inactive.

Consider `CN(C)c1ccc(N/C=C\C(=O)c2ccccc2)cc1`, for which the pIC50 in assay [1] was 6.22; in assay [2] it was 6.15; in assay [3], 6.22; in assay [4] it was 6.40; in assay [8], 4.96; in assay [7], 5.49. The compound further gave a pIC50 in assay [6] of 6.68.

On to `Brc1ccc(-c2nc(-c3ccccn3)no2)o1`, for which the pIC50 was 5.59 in assay [1]; 4.92 in assay [2]; 4.89 in assay [3]; 5.29 in assay [4]; 4.92 in assay [7]; 5.49 in assay [6].

Turning to `Clc1cccc(-c2nc(-c3ccccn3)no2)c1`, the pIC50 in assay [1] was 5.82; in assay [2], 5.92; in assay [3], 5.68; in assay [4] it was 6.15; in assay [8], less than 4.30; in assay [7], 5.13. Besides, in assay [6], the pIC50 is 6.30.

For the compound `Cc1ccc(-c2noc(-c3ccccc3Br)n2)cc1`, the pIC50 was 4.96 in assay [1]; 4.92 in assay [2]; 5.48 in assay [3]; 5.64 in assay [4]; 6.00 in assay [6]. Moreover, the outcome in assay [5] was inactive.

Regarding `CCOc1ccc(NC(=O)c2ccccc2OC)cc1`, the pIC50 in assay [1] is less than 4.30; in assay [2], 5.08; in assay [3], 5.55; in assay [4], 5.82; in assay [6] it was 6.22. In assay [5], the outcome was inactive.

Regarding `O=C(/C=C\Nc1ccccn1)c1ccc(Cl)cc1`, the pIC50 in assay [1] is 6.30; in assay [2] it was 5.92; in assay [3], 5.39; in assay [4], 5.33; in assay [6] it was 5.70. Further, in assay [5], the result was inactive.

As to `CCOc1ccc2nc(NC(=O)Nc3cccs3)sc2c1`, the pIC50 was 4.92 in assay [1]; 4.95 in assay [2]; 5.84 in assay [3]; 5.68 in assay [4]; 6.22 in assay [6]. The outcome in assay [5] was inactive.

On to `C[C@@H](C(=O)O)c1ccc(N2Cc3ccccc3C2=O)cc1` [(R)-INDOPROFEN], for which the pIC50 in assay [1] is 5.00; in assay [2], 5.28; in assay [3], 5.33; in assay [4] it was 5.44; in assay [7], less than 4.30; in assay [6] it was 6.70.

As to `Clc1ccc(-c2nc(-c3ccccn3)no2)cc1Cl`, the pIC50 in assay [1] was 5.48; in assay [2], 5.41; in assay [3] it was 5.39; in assay [4], 5.72; in assay [7], 4.72; in assay [6], 6.08.

For the compound `CCOc1ccc2nc(NC(=O)c3ccoc3C)sc2c1`, the pIC50 in assay [1] is 5.44; in assay [2], 5.40; in assay [3] it was 5.38; in assay [4] it was 5.24; in assay [7], 5.42; in assay [6], 6.19.

For the compound `Cc1ccc(C(=O)Cn2c3c(sc2=N)CCCC3)cc1`, the pIC50 in assay [1] was 5.55; in assay [2], 6.22; in assay [3], 5.96; in assay [4], 5.74; in assay [6], 6.49. The outcome in assay [5] was inactive.

On to `Cc1ccc(-c2nc(-c3ccccc3)no2)c(Cl)c1`, for which the pIC50 is 6.80 in assay [1]; 6.52 in assay [2]; 6.30 in assay [3]; 6.40 in assay [4]; 4.98 in assay [7]; 6.82 in assay [6].
